Reference: article PMC3160560 (Investigational New Drugs, 2010)
pIC50: −log10 of the molar value. Like-named read-outs stand apart in the source and are kept apart here.

Tests used:
[1] = tested on: ATP-binding cassette G2 (ABCG2/BCRP); details: in vitro; ref unpublished data (b4), 26; cited from earlier work
[2] = tested on: ATP-binding cassette B1 (ABCB1/MDR1); details: in vitro; ref unpublished data (b4), 26; cited from earlier work
[3] = biological target: fms-related tyrosine kinase 3 (FLT3); details: read-out: IC50 FLT3; panel of 32 kinases; cited from earlier work
[4] = pharmacokinetics in phase I cancer patients; type: in vivo, human
Procedure, shortened: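 In the phase I trial, the test compound was given IV on days 1, 8 and 15 every 28 days. Doses were 45–400 mg/m2 by 6-h infusion or 250–330 mg/m2 by 3-h infusion. Blood was sampled on days 1–4, 8, 15–18 and 22 of cycle 1. Clearance (L/hour/m2) came from non-compartmental analysis. Genotypes came from TaqMan assays on blood DNA and were compared by t-test/ANOVA.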

[5] = tested on: aurora-C (AURKC); details: read-out: IC50 aurora-C; cited from earlier work
[6] = tested on: histone H3 phosphorylation; experiment: histone H3 phosphorylation in skin biopsies by immunohistochemistry; type: in vivo, human
Procedure, shortened: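 Skin biopsies were taken at baseline and 10 min before the end of the first infusion of cycle 1. Phospho-histone H3 was stained by immunohistochemistry, giving the % change in positive cells. AURKB genotypes were compared by t-test/ANOVA.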

[7] = toxicity in first treatment cycle; type: in vivo, human; details: for Neutropenia grade 3–4: No (No. patients) / Neutropenia grade 3–4: Yes (No. patients): cycle 1, RP2D
Procedure, shortened: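 Adverse events in cycle 1 were graded by NCI-CTC v3.0. Phase II patients received 330 mg/m2 on days 1, 8 and 15 (6-h) or 500 mg/m2 on days 1 and 15 (24-h) every 28 days. Genotypes were compared by two-sided chi-square.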

[8] = tested on: aurora-B (AURKB); details: read-out: IC50 aurora-B; cited from earlier work
[9] = tested on: aurora-A (AURKA); details: read-out: IC50 aurora-A; cited from earlier work
[10] = biological target: vascular endothelial growth factor receptor 3 (FLT4, VEGFR3); details: read-out: IC50 FLT4 (VEGFR3); panel of 32 kinases; cited from earlier work
[11] = tested on: ret proto-oncogene (RET); details: read-out: IC50 RET; panel of 32 kinases; cited from earlier work
[12] = cited from earlier work
[13] = AURKA 91A > T AT, total 6 patients
[14] = AURKA 169G > A GA, total 11 patients
[15] = AURKA 169G > A GG, total 18 patients
[16] = AURKB 893G > A GA, total 8 patients
[17] = FLT3 738C > T CC, total 5 patients
[18] = FLT3 738C > T TT, total 10 patients
[19] = FLT4 1480A > G AG, total 7 patients
[20] = KDR 54G > A AA, total 5 patients
[21] = KDR 54G > A GA, total 16 patients
[22] = KDR 54G > A GG, total 9 patients
[23] = KDR 1192G > A GA, total 3 patients
[24] = KDR −92G > A AG, total 7 patients
[25] = KDR −92G > A GG, total 20 patients
[26] = KDR −604T > C TT, total 6 patients
[27] = RET 135G > A AA, total 3 patients (3 missing)
[28] = RET 135G > A GA, total 8 patients (3 missing)
[29] = RET 37412G > A GA, total 5 patients

SMILES: CO[C@@H](C(=O)N1Cc2n[nH]c(NC(=O)c3ccc(N4CCN(C)CC4)cc3)c2C1)c1ccccc1 [Danusertib]
- substrate for efflux protein ABCG2 [1]: substrate
- substrate for efflux protein ABCB1 [2]: substrate
- pIC50 [3]: > 6.30
- Clearance d1c1 Mean ([4]; ABCB1 1236C > T CC, 16 patients): 17.8 L/hour/m^2
- Clearance d1c1 Mean ([4]; ABCB1 1236C > T CT, 21 patients): 18.3 L/hour/m^2
- Clearance d1c1 Mean ([4]; ABCB1 1236C > T TT, 10 patients): 18.6 L/hour/m^2
- Clearance d1c1 Mean ([4]; ABCB1 2677G > A/T GG, 17 patients): 18.2 L/hour/m^2
- Clearance d1c1 Mean ([4]; ABCB1 2677G > A/T GT, 20 patients): 18.5 L/hour/m^2
- Clearance d1c1 Mean ([4]; ABCB1 2677G > A/T TT, 10 patients): 17.7 L/hour/m^2
- Clearance d1c1 Mean ([4]; ABCB1 3435C > T CC, 13 patients): 19.5 L/hour/m^2
- Clearance d1c1 Mean ([4]; ABCB1 3435C > T CT, 21 patients): 17.7 L/hour/m^2
- Clearance d1c1 Mean ([4]; ABCB1 3435C > T TT, 13 patients): 17.8 L/hour/m^2
- Clearance d1c1 Mean ([4]; ABCG2 346G > A GA, 2 patients): 18.6 L/hour/m^2
- Clearance d1c1 Mean ([4]; ABCG2 346G > A GG, 45 patients): 18.2 L/hour/m^2
- Clearance d1c1 Mean ([4]; ABCG2 421C > A CA, 11 patients): 18.8 L/hour/m^2
- Clearance d1c1 Mean ([4]; ABCG2 421C > A CC, 36 patients): 18.1 L/hour/m^2
- Clearance d1c1 Mean ([4]; ABCG2 15994G > A AA, 3 patients): 16.5 L/hour/m^2
- Clearance d1c1 Mean ([4]; ABCG2 15994G > A GA, 21 patients): 18.2 L/hour/m^2
- Clearance d1c1 Mean ([4]; ABCG2 15994G > A GG, 23 patients): 18.5 L/hour/m^2
- Clearance d1c1 Mean ([4]; FMO3 15167G > A AA, 12 patients): 16.9 L/hour/m^2
- Clearance d1c1 Mean ([4]; FMO3 15167G > A GA, 20 patients): 18.1 L/hour/m^2
- Clearance d1c1 Mean ([4]; FMO3 15167G > A GG, 15 patients): 19.5 L/hour/m^2
- Clearance d1c1 Mean ([4]; FMO3 18281G > A AA, 1 patient): 34.0 L/hour/m^2
- Clearance d1c1 Mean ([4]; FMO3 18281G > A GA, 11 patients): 17.2 L/hour/m^2
- Clearance d1c1 Mean ([4]; FMO3 18281G > A GG, 35 patients): 18.1 L/hour/m^2
- Clearance d1c1 Mean ([4]; FMO3 21443A > G AA, 27 patients): 19.2 L/hour/m^2
- Clearance d1c1 Mean ([4]; FMO3 21443A > G AG, 18 patients): 16.9 L/hour/m^2
- Clearance d1c1 Mean ([4]; FMO3 21443A > G GG, 2 patients): 16.4 L/hour/m^2
- Clearance day 1 cycle 1, Median ± SD ([4]; phase I patients, n = 47): 17.8 ± 5.8 L/hour/m^2
- pIC50 [5]: 7.21
- decrease in histone H3 phosphorylation ([6]; AURKB 893G > A heterozygous genotype (GA), SD 12.2%): 84%
- decrease in histone H3 phosphorylation ([6]; AURKB 893G > A homozygous wild type genotype (GG), SD 13.3%): 91%
- Histone H3 phosphorylation, % change in number of positive cells, Median ± SD ([6]; phase I patients, n = 28, skin, baseline vs 10 min before end of first infusion): -92.3 ± 13.1 Δ%
- Any toxicity grade 1–4 during cycle 1 ([7]; All patients N = 63): 51 (81) n (%)
- Any toxicity grade 3 or 4 during cycle 1 ([7]; All patients N = 63): 22 (35) n (%)
- Febrile neutropenia during cycle 1 ([7]; All patients N = 63): 1 (2) n (%)
- Neutropenia grade 1–4 during cycle 1 ([7]; All patients N = 63): 34 (54) n (%)
- Neutropenia grade 3 or 4 during cycle 1 ([7]; All patients N = 63): 18 (29) n (%)
- Any toxicity grade 1–4 during cycle 1 ([7]; Phase I patients N = 48): 37 (77) n (%)
- Any toxicity grade 3 or 4 during cycle 1 ([7]; Phase I patients N = 48): 15 (31) n (%)
- Febrile neutropenia during cycle 1 ([7]; Phase I patients N = 48): 1 (2) n (%)
- Neutropenia grade 1–4 during cycle 1 ([7]; Phase I patients N = 48): 25 (52) n (%)
- Neutropenia grade 3 or 4 during cycle 1 ([7]; Phase I patients N = 48): 12 (25) n (%)
- Any toxicity grade 1–4 during cycle 1 ([7]; RP2D patients N = 30): 28 (93) n (%)
- Any toxicity grade 3 or 4 during cycle 1 ([7]; RP2D patients N = 30): 15 (50) n (%)
- Febrile neutropenia during cycle 1 ([7]; RP2D patients N = 30): 1 (3) n (%)
- Neutropenia grade 1–4 during cycle 1 ([7]; RP2D patients N = 30): 19 (63) n (%)
- Neutropenia grade 3–4: No (No. patients) [7, 13]: 2
- Neutropenia grade 3–4: Yes (No. patients) [7, 13]: 4
- Neutropenia grade 3–4: No (No. patients) ([7]; AURKA 91A > T TT, total 4 patients): 4
- Neutropenia grade 3–4: No (No. patients) ([7]; AURKA 169G > A AA, total 1 patient): 1
- Neutropenia grade 3–4: No (No. patients) [7, 14]: 6
- Neutropenia grade 3–4: Yes (No. patients) [7, 14]: 5
- Neutropenia grade 3–4: No (No. patients) [7, 15]: 10
- Neutropenia grade 3–4: Yes (No. patients) [7, 15]: 8
- Neutropenia grade 3–4: No (No. patients) [7, 16]: 6
- Neutropenia grade 3–4: Yes (No. patients) [7, 16]: 2
- Neutropenia grade 3–4: No (No. patients) [7, 17]: 4
- Neutropenia grade 3–4: Yes (No. patients) [7, 17]: 1
- Neutropenia grade 3–4: Yes (No. patients) ([7]; FLT3 738C > T CT, total 15 patients): 8
- Neutropenia grade 3–4: No (No. patients) [7, 18]: 6
- Neutropenia grade 3–4: Yes (No. patients) [7, 18]: 4
- Neutropenia grade 3–4: No (No. patients) [7, 19]: 5
- Neutropenia grade 3–4: Yes (No. patients) [7, 19]: 2
- Neutropenia grade 3–4: No (No. patients) [7, 20]: 2
- Neutropenia grade 3–4: Yes (No. patients) [7, 20]: 3
- Neutropenia grade 3–4: No (No. patients) [7, 21]: 10
- Neutropenia grade 3–4: Yes (No. patients) [7, 21]: 6
- Neutropenia grade 3–4: No (No. patients) [7, 22]: 5
- Neutropenia grade 3–4: Yes (No. patients) [7, 22]: 4
- Neutropenia grade 3–4: No (No. patients) [7, 23]: 2
- Neutropenia grade 3–4: Yes (No. patients) [7, 23]: 1
- Neutropenia grade 3–4: No (No. patients) ([7]; KDR 1192G > A GG, total 27 patients): 15
- Neutropenia grade 3–4: Yes (No. patients) ([7]; KDR 1719A > T AA, total 1 patient): 1
- Neutropenia grade 3–4: No (No. patients) ([7]; KDR 1719A > T AT, total 15 patients): 8
- Neutropenia grade 3–4: Yes (No. patients) ([7]; KDR 1719A > T TT, total 14 patients): 5
- Neutropenia grade 3–4: No (No. patients) ([7]; KDR −92G > A AA, total 3 patients): 3
- Neutropenia grade 3–4: No (No. patients) [7, 24]: 4
- Neutropenia grade 3–4: Yes (No. patients) [7, 24]: 3
- Neutropenia grade 3–4: No (No. patients) [7, 25]: 10
- Neutropenia grade 3–4: Yes (No. patients) [7, 25]: 10
- Neutropenia grade 3–4: Yes (No. patients) ([7]; KDR −604T > C CC, total 9 patients): 2
- Neutropenia grade 3–4: Yes (No. patients) ([7]; KDR −604T > C TC, total 15 patients): 8
- Neutropenia grade 3–4: No (No. patients) [7, 26]: 3
- Neutropenia grade 3–4: Yes (No. patients) [7, 26]: 3
- Neutropenia grade 3–4: No (No. patients) [7, 27]: 1
- Neutropenia grade 3–4: Yes (No. patients) [7, 27]: 2
- Neutropenia grade 3–4: No (No. patients) [7, 28]: 6
- Neutropenia grade 3–4: Yes (No. patients) [7, 28]: 2
- Neutropenia grade 3–4: No (No. patients) ([7]; RET 37412G > A AA, total 1 patient): 1
- Neutropenia grade 3–4: No (No. patients) [7, 29]: 2
- Neutropenia grade 3–4: Yes (No. patients) [7, 29]: 3
- Neutropenia grade 3–4: Yes (No. patients) ([7]; RET 37412G > A GG, total 24 patients): 10
- pIC50 [10]: > 6.30
- pIC50 [11]: > 6.30
- clearance ([12]; 3-hour infusion schedule): 16.2 L/hour/m^2
- clearance ([12]; 6-hour infusion schedule): 18.0 L/hour/m^2
- dose linearity of pharmacokinetics ([12]; over the dose-range studied, phase I): linear pharmacokinetics
- elimination half-life ([12]; phase I study, intravenous): about 30 h
- plasma clearance (range) ([12]; phase I study, intravenous): 10 to 59 L/h
